Measurements: ChEMBL document CHEMBL1136005 (J Med Chem, 2002)
One block for each molecule: values may come before it.

What was measured:
[1] = Plasma concentration was determined after 1 hr at a dose 30 mg/kg administered orally to rat-10; assay type: ADME, organism-based; set-up: dose 30 mg/kg, route oral; conditions: po
In short: (§1)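 Sprague-Dawley rats, n=2 per compound, dosed orally at 30 mg/kg. Plasma drug concentration measured 1 and 8 h after dosing.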

[2] = Plasma concentration was determined after 1 hr at a dose 30 mg/kg administered orally to rat-9; assay type: ADME, organism-based; set-up: dose 30 mg/kg, route oral; conditions: po; in short: as §1
[3] = Plasma concentration was determined after 8 hr at a dose 30 mg/kg administered orally to rat-10; assay type: ADME, organism-based; set-up: dose 30 mg/kg, route oral; conditions: po; in short: as §1
[4] = Plasma concentration was determined after 8 hr at a dose 30 mg/kg administered orally to rat-9; assay type: ADME, organism-based; set-up: dose 30 mg/kg, route oral; conditions: po; in short: as §1
[5] = pharmacokinetic parameter was evaluated after oral administration of 30 mg/kg to rat; assay type: ADME, organism-based; set-up: dose 30 mg/kg, route oral; conditions: in vivo
In short: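 Sprague-Dawley rats, n=3, dosed orally at 30 mg/kg. Plasma drug concentrations were followed to derive Tmax (h), Cmax (µg/mL), T1/2 (h) and AUC0-∞ (µg h/mL).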

[6] = biological target: Fibroblast growth factor receptor (Homo sapiens, UniProt P22607+P11362+P22455+P21802); test: Inhibition of Fibroblast growth factor receptor autophosphorylation; assay type: protein assay
[7] = biological target: T1, Receptor-type tyrosine-protein kinase FLT3 (Homo sapiens, UniProt P36888); test: Inhibition of Flt3 autophosphorylation
T1 sequence (P36888 whole entry): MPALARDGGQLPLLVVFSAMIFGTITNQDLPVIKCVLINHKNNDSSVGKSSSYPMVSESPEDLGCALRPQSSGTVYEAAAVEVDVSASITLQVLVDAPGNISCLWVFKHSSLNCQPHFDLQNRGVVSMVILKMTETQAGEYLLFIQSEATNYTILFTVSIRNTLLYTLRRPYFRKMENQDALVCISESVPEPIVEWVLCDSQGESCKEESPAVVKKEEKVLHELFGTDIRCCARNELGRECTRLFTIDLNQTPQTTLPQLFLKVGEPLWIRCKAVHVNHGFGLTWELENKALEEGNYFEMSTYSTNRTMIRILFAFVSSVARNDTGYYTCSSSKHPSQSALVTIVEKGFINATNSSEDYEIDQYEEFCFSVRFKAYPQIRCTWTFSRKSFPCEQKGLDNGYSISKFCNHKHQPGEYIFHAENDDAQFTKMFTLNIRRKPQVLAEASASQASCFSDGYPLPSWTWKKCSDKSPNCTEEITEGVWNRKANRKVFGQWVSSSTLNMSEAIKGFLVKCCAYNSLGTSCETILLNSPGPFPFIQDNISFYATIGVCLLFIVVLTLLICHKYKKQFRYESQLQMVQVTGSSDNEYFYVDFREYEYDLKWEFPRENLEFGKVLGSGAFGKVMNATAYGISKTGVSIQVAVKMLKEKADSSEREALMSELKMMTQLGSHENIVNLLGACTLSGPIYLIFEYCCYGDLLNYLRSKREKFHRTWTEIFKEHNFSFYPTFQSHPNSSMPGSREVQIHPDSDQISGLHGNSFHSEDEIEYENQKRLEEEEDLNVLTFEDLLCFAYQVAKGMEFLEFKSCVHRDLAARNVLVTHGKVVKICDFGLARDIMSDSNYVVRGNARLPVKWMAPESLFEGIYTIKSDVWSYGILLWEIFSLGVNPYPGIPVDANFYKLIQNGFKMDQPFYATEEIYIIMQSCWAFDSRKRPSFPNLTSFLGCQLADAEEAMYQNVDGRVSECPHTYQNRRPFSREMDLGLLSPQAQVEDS

[8] = biological target: Mitogen-activated protein kinase; ERK1/ERK2 (Homo sapiens, UniProt P27361+P28482); test: Inhibition of Extracellular signal-regulated kinase (Erk); assay type: protein assay
In short: (§2)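 Substrate phosphorylation measured in an in vitro assay with purified enzyme; IC50 values in µmol/L.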

[9] = biological target: Dual specificity mitogen-activated protein kinase kinase 1 (Homo sapiens, UniProt Q02750); test: Inhibition of Mitogen activated protein kinase kinase 1; in short: as §2
[10] = biological target: MAP kinase p38 (Homo sapiens, UniProt O15264+Q15759+Q16539+P53778); test: Inhibition of Mitogen-activated protein kinase p38; assay type: protein assay; in short: as §2
[11] = biological target: T2, Dual specificity mitogen-activated protein kinase kinase 6 (Homo sapiens, UniProt P52564); test: Inhibition of Mitogen activated protein kinase kinase 6; in short: as §2
T2 sequence (P52564 whole entry): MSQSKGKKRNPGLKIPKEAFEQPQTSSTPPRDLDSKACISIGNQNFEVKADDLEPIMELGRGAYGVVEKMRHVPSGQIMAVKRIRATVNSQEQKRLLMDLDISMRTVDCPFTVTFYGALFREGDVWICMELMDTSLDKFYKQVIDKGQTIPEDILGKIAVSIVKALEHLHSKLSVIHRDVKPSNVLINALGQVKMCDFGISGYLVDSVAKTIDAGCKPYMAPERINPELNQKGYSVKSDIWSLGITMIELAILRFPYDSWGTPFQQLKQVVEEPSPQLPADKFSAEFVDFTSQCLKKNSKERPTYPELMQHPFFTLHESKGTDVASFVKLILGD

[12] = biological target: Protein kinase C (PKC); test: Inhibition of Protein kinase C; assay type: protein assay; in short: as §2
[13] = biological target: cAMP-dependent protein kinase (PKA) (Homo sapiens, UniProt P22694+P17612+P22612); test: Inhibition of Protein kinase A (PKA); assay type: protein assay; in short: as §2
[14] = biological target: Proto-oncogene tyrosine-protein kinase Src (Homo sapiens, UniProt P12931); test: Inhibition of Src protein tyrosine kinase; in short: as §2
[15] = biological target: Vascular endothelial growth factor receptor 2 (Homo sapiens, UniProt P35968); test: Inhibition of Vascular endothelial growth factor receptor 2 (VEGFR-2) autophosphorylation
[16] = biological target: Mitogen-activated protein kinase 8 (Homo sapiens, UniProt P45983); test: Inhibition of c-Jun N-terminal kinase (Jnk); in short: as §2
[17] = biological target: Tyrosine-protein kinase ABL (Homo sapiens, UniProt P00519+P42684); test: Inhibition of Abl tyrosine kinase; assay type: protein assay; in short: as §2
[18] = biological target: Macrophage colony-stimulating factor 1 receptor (Homo sapiens, UniProt P07333); test: Inhibition of Colony stimulating factor 1 receptor (CSF-1R) autophosphorylation
[19] = Plasma concentration was determined after 1 hr at a dose 30 mg/kg administered orally to rat-15; assay type: ADME, organism-based; set-up: dose 30 mg/kg, route oral; conditions: po; in short: as §1
[20] = Plasma concentration was determined after 1 hr at a dose 30 mg/kg administered orally to rat-16; assay type: ADME, organism-based; set-up: dose 30 mg/kg, route oral; conditions: po; in short: as §1
[21] = Plasma concentration was determined after 8 hr at a dose 30 mg/kg administered orally to rat-16; assay type: ADME, organism-based; set-up: dose 30 mg/kg, route oral; conditions: po; in short: as §1
[22] = Lipophilicity was reported; assay type: physicochemical; conditions: octanol/water
[23] = biological target: Platelet-derived growth factor receptor (Homo sapiens, UniProt P09619+P16234); test: Concentration required for 50% inhibition against autophosphorylation of Platelet-derived growth factor receptor beta in intact cells using a two site ELISA; assay type: cell-based
[24] = Plasma concentration was determined after 8 hr at a dose 30 mg/kg administered orally to rat-15; assay type: ADME, organism-based; set-up: dose 30 mg/kg, route oral; conditions: po; in short: as §1
[25] = Plasma concentration was determined after 1 hr at a dose 30 mg/kg administered orally to rat-5; assay type: ADME, organism-based; set-up: dose 30 mg/kg, route oral; conditions: po; in short: as §1
[26] = Plasma concentration was determined after 1 hr at a dose 30 mg/kg administered orally to rat-6; assay type: ADME, organism-based; set-up: dose 30 mg/kg, route oral; conditions: po; in short: as §1
[27] = Plasma concentration was determined after 8 hr at a dose 30 mg/kg administered orally to rat-5; assay type: ADME, organism-based; set-up: dose 30 mg/kg, route oral; conditions: po; in short: as §1
[28] = Plasma concentration was determined after 8 hr at a dose 30 mg/kg administered orally to rat-6; assay type: ADME, organism-based; set-up: dose 30 mg/kg, route oral; conditions: po; in short: as §1
[29] = Plasma concentration was determined after 1 hr at a dose 30 mg/kg administered orally to rat-7; assay type: ADME, organism-based; set-up: dose 30 mg/kg, route oral; conditions: po; in short: as §1
[30] = Plasma concentration was determined after 8 hr at a dose 30 mg/kg administered orally to rat-7; assay type: ADME, organism-based; set-up: dose 30 mg/kg, route oral; conditions: po; in short: as §1
[31] = Plasma concentration was determined after 8 hr at a dose 30 mg/kg administered orally to rat-8; assay type: ADME, organism-based; set-up: dose 30 mg/kg, route oral; conditions: po; in short: as §1
[32] = Plasma concentration was determined after 1 hr at a dose 30 mg/kg administered orally to rat-8; assay type: ADME, organism-based; set-up: dose 30 mg/kg, route oral; conditions: po; in short: as §1

Chain of Proto-oncogene tyrosine-protein kinase Src (P12931 2-536 limits assumed): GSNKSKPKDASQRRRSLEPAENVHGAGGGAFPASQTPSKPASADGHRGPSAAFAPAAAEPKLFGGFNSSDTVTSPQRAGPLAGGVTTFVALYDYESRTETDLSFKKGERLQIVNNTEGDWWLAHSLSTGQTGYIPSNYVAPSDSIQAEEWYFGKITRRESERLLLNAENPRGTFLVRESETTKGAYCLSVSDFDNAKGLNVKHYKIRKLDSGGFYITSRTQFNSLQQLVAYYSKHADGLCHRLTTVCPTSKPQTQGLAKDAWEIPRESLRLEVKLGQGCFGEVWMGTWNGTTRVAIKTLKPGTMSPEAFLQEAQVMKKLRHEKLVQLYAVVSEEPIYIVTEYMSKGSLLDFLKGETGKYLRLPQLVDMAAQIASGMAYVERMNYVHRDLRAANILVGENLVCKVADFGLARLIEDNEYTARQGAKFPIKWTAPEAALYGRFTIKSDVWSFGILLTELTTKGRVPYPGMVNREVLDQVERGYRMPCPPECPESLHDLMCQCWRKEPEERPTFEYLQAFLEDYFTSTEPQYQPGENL
Chain of Vascular endothelial growth factor receptor 2 (P35968 whole entry): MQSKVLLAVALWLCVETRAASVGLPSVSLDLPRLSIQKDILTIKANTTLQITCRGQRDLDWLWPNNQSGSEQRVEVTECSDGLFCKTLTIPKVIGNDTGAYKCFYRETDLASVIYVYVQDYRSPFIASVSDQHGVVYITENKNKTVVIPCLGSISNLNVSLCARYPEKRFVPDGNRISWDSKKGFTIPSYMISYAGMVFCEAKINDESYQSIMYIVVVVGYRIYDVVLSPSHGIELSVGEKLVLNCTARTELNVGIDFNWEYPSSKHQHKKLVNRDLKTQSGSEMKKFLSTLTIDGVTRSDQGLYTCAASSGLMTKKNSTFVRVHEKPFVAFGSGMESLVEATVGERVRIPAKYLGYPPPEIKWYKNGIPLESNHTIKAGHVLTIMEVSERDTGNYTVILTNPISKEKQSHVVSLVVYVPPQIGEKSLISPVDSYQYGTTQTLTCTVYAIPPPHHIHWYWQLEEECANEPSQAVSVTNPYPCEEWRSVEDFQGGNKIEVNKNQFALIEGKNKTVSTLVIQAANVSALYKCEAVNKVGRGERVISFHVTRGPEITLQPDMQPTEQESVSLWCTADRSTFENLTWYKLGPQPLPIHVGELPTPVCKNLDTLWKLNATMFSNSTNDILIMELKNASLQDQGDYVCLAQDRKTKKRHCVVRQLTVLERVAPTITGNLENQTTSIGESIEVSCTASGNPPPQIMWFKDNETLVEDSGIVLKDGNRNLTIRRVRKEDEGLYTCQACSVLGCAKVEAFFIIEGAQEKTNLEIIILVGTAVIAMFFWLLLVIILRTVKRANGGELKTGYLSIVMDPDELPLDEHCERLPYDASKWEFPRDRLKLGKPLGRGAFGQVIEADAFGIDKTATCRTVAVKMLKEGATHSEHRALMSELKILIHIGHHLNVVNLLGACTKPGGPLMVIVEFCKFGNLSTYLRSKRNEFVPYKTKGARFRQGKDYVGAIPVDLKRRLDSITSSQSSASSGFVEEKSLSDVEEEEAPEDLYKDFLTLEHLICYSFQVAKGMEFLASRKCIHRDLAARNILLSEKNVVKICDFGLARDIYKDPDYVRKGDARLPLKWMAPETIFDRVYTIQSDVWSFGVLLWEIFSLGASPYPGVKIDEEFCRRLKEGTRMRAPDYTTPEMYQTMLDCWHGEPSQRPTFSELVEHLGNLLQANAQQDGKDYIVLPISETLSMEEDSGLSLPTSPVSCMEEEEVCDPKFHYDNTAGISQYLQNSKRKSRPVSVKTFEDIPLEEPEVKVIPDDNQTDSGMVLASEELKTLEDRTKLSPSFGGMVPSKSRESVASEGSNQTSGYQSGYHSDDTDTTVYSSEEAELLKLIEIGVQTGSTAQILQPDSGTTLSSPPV
Chain of Macrophage colony-stimulating factor 1 receptor (P07333 whole entry): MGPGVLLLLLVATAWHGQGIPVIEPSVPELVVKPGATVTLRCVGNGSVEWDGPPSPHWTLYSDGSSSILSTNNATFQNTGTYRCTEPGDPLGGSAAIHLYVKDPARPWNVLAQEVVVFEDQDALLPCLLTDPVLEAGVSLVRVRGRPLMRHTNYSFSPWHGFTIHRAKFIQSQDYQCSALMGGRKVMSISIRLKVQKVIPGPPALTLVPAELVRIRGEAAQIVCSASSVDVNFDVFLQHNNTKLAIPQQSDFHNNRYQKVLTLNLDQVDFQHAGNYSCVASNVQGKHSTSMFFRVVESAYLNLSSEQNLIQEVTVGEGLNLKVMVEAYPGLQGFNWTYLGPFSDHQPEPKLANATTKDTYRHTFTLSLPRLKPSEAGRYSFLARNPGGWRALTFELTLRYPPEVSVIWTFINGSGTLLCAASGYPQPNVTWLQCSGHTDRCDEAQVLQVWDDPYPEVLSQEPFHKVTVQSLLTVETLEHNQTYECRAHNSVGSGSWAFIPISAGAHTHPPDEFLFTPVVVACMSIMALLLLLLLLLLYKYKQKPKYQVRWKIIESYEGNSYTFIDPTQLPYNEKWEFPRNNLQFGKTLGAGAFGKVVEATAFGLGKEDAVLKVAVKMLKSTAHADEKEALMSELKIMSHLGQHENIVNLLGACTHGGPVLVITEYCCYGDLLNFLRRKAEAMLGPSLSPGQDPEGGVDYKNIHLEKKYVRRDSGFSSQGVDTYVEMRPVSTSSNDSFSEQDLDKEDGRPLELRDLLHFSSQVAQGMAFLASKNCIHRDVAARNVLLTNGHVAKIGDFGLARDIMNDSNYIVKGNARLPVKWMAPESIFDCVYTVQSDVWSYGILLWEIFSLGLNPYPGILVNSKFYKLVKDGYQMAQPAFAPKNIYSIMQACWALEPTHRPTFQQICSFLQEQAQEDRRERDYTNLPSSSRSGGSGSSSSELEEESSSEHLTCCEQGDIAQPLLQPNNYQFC
Chain of Dual specificity mitogen-activated protein kinase kinase 1 (Q02750 whole entry): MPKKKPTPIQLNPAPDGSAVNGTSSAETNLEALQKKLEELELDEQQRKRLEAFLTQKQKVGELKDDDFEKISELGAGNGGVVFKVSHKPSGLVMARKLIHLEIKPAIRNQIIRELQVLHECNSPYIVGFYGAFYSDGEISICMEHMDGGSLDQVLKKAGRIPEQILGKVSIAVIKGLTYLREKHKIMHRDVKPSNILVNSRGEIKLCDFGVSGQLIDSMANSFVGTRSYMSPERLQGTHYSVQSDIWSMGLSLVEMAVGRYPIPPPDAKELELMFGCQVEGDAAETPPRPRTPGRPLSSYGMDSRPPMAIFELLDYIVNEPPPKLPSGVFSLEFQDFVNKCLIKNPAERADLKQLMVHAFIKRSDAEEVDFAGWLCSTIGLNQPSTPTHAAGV
Chain of Mitogen-activated protein kinase 8 (P45983 whole entry): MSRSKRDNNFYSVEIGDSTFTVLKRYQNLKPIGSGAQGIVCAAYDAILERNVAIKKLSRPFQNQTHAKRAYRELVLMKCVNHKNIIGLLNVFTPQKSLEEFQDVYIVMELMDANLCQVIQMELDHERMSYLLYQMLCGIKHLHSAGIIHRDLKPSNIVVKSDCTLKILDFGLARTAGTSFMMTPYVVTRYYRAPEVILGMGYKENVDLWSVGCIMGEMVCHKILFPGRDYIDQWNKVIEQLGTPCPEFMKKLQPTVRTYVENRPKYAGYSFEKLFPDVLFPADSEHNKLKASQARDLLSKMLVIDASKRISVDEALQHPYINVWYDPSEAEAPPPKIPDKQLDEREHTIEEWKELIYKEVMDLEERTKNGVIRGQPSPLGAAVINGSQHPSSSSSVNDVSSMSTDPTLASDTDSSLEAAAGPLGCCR

concentration at 1 h [1]: 5900 ng/mL
concentration at 1 h [2]: 5100 ng/mL
concentration at 8 h [3]: 3600 ng/mL
concentration at 8 h [4]: 2400 ng/mL
AUC [5]: 89900 ng·h/mL
Cmax [5]: 14500 ng/mL
Tmax [5]: 3.33 h
half-life [5]: 3.92 h
IC50 [6]: 160 uM l-1
IC50 [7]: 14.9 µM
IC50 [8]: > 30 uM l-1
IC50 [9]: > 30 µM
IC50 [10]: > 30 uM l-1
IC50 [11]: > 30 µM
IC50 [12]: > 30 uM l-1
IC50 [13]: > 30 uM l-1
IC50 [14]: > 30 µM
IC50 [15]: 17.3 µM
IC50 [16]: > 30 µM
IC50 [17]: > 30 uM l-1
IC50 [18]: > 30 µM
SMILES: COc1cc2ncnc(N3CCN(/C(S)=N\Cc4ccc5c(c4)OCO5)CC3)c2cc1OC

concentration at 1 h [19]: 3000 ng/mL
concentration at 1 h [20]: 3700 ng/mL
concentration at 8 h [21]: 1400 ng/mL
AUC [5]: 95800 ng·h/mL
Cmax [5]: 7200 ng/mL
Tmax [5]: 3.67 h
half-life [5]: 3.33 h
logD [22]: 2.75
IC50 [23]: 0.33 µM
concentration at 8 h [24]: 1200 ng/mL
SMILES: COc1cc2ncnc(N3CCN(C(=S)NCc4ccco4)CC3)c2cc1OC

concentration at 1 h [25]: 2400 ng/mL
concentration at 1 h [26]: < 100 ng/mL
concentration at 8 h [27]: 1300 ng/mL
concentration at 8 h [28]: < 100 ng/mL
IC50 [23]: 0.07 µM
SMILES: COc1cc2ncnc(N3CCN(C(=S)NCc4ccc(Cl)cc4)CC3)c2cc1OC

concentration at 1 h [29]: 2300 ng/mL
concentration at 8 h [30]: 400 ng/mL
concentration at 8 h [31]: 500 ng/mL
IC50 [23]: 0.1 µM
concentration at 1 h [32]: 2500 ng/mL
SMILES: COc1ccc(CNC(=S)N2CCN(c3ncnc4cc(OC)c(OC)cc34)CC2)cc1
